In ChEMBL document CHEMBL3871271, “Novel bis-arylalkylamines as myeloperoxidase inhibitors: Design, synthesis, and structure-activity relationship study” (Eur J Med Chem, 2016):

How the values were obtained:
Myeloperoxidase = biological target: T1, Myeloperoxidase (Homo sapiens, UniProt P05164); assay: Inhibition of MPO chlorination activity (unknown origin) assessed as taurine chloramine formation after 5 mins in presence of H2O2/Cl- by HTS method
T1 sequence (P05164 whole entry): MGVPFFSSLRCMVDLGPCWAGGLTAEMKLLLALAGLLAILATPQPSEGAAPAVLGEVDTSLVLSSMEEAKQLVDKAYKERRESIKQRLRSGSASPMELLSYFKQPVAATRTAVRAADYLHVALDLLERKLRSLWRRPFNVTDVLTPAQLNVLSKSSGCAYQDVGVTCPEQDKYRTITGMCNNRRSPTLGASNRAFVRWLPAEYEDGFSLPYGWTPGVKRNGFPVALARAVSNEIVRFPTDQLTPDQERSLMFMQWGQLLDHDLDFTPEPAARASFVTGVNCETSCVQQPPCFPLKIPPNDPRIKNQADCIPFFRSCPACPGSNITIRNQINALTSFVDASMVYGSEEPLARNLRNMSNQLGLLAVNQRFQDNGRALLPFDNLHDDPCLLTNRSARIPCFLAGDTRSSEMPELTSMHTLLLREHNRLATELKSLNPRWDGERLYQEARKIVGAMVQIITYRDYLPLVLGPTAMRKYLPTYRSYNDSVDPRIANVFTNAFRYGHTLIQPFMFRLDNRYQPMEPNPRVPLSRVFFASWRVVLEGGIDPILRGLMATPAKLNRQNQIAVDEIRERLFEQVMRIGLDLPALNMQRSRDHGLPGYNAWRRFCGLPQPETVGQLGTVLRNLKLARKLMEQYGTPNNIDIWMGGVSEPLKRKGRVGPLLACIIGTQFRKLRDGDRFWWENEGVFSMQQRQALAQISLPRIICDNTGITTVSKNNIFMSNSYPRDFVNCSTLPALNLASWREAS
Outline: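 Recombinant MPO (40 nM) in 10 mM phosphate buffer pH 7.4 with 300 mM NaCl and 15 mM taurine, inhibitor up to 20 μM, 37 °C. Started with H2O2 (100 μM), stopped after 5 min with catalase. Taurine chloramine read with thionitrobenzoic acid at 412 nm. IC50 taken from the concentration curve, no H2O2 = 100% inhibition, no inhibitor = 0%.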

[1] = Redox potential of compound in Ag/AgCl-NaCl containing phosphate buffer assessed as one electron redox potential at 1 10^-4M by cyclic voltammetric analysis
Outline: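 Cyclic voltammetry at 25 ± 2 °C in a three-electrode cell: glassy carbon working, platinum wire auxiliary, Ag/AgCl (3 M NaCl) reference. Inhibitor 1×10^-4 M in 0.1 M phosphate buffer pH 7.4. Single cycle at 100 mV s⁻¹. E°′ converted to NHE by adding +198 mV.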

[2] = biological target: Sodium-dependent serotonin transporter (Homo sapiens, UniProt P31645); assay: Inhibition of human SERT expressed in HEK293 cells assessed as reduction in [3]5-HT uptake; format: cell-based
Outline: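 hSERT cDNA in pcDNA3.1, transfected into HEK-293 MSR cells (DMEM, 10% FCS, penicillin/streptomycin, 6 µg/mL Geneticin, 37 °C, 5% CO2). Cells detached with Versene and trypsin/EDTA and seeded into plates. [3H]5-HT uptake measured per an earlier described method, with HEK-293 MSR cells used in place of COS-1. Ki reported.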

HEK293 = assay: Ratio of Ki for human SERT expressed in HEK293 cells to IC50 for MPO chlorination activity (unknown origin); format: cell-based
[3] = biological target: T2, Myeloperoxidase (Homo sapiens) (UniProt P05164); assay: Inhibition of human polymorphonuclear leukocyte MPO assessed as ratio of apparent bi-molecular rate constant for PorFe(4)=O radical reduction to PorFe(4)-OH reduction by stopped-flow spectroscopic analysis
T2 sequence (whole entry): T1 sequence (P05164 whole entry)

[4] = biological target: T2, Myeloperoxidase (Homo sapiens); assay: Inhibition of human polymorphonuclear leukocyte MPO assessed as apparent bimolecular rate constant for PorFe(4)-OH reduction for 4.01 to 31.32 secs by stopped-flow spectroscopic analysis
Outline: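 Single-exponential fits gave kobs, as the mean of ≥3 runs, with substrate at least 5-fold over enzyme. Conditions were 200 mM phosphate, pH 7.4, 25 °C, 2% DMSO final. Apparent second-order constant taken from the slope of kobs versus concentration.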

[5] = biological target: T2, Myeloperoxidase (Homo sapiens); assay: Inhibition of human polymorphonuclear leukocyte MPO assessed as apparent bi-molecular rate constant for PorFe(4)=O radical reduction for 0.001 to 2.681 secs by stopped-flow spectroscopic analysis
Outline: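 Purified MPO (purity index A430/A280 ≥0.86) at 8 µM was premixed with 80 µM H2O2. Reaction in 200 mM phosphate, pH 7.4, 25 °C, 2% DMSO final. kobs taken as the mean of ≥3 runs. Second-order constant derived from the slope of kobs versus concentration.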

Sequence of Sodium-dependent serotonin transporter (P31645 whole entry): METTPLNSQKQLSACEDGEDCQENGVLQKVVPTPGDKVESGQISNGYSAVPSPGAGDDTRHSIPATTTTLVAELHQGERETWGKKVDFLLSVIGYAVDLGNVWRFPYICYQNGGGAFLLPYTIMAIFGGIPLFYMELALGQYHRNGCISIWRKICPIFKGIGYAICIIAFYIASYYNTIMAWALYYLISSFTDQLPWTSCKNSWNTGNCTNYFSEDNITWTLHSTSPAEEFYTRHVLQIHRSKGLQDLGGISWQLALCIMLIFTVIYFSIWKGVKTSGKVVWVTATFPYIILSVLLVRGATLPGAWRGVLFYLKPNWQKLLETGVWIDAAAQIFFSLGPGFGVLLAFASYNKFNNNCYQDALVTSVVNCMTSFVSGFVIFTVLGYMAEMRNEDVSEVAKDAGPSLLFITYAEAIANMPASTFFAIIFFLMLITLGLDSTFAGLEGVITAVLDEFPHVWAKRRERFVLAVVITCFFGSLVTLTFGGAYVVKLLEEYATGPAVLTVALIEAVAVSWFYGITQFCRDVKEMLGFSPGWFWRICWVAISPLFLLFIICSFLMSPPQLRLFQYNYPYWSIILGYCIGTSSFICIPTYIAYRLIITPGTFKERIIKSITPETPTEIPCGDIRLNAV

| Compound | IC50 (Myeloperoxidase) [nM] | Activity [1] | also measured |
| --- | --- | --- | --- |
| Oc1ccccc1CCNCc1ccc(F)cc1 | 1160 | 865 mV | – |
| Fc1ccc2[nH]cc(CCCNCc3ccccc3)c2c1 | – | – | Ki [2]: 0.05 µM; Ratio (HEK293): 4.1 |
| COc1ccccc1CCNCc1ccccc1O | 1850 | 907 mV | – |
| Oc1ccccc1CN1CCN(Cc2ccccc2O)CC1 | 1400 | 1070 mV | – |
| c1ccc(CCNCc2ccccc2)cc1 | – | > 1.2 V | – |
| c1ccc(CN2CCCN(Cc3ccccc3)C2)cc1 | – | > 1.2 V | – |
| O=C1N(Cc2ccccc2)CCCN1Cc1ccccc1 | – | > 1.2 V | – |
| COc1ccccc1CCCNCc1ccccc1O | 2500 | 871 mV | – |
| c1ccc(CN2CCN(Cc3ccccc3)CC2)cc1 | > 10000 | 996 mV | – |
| Oc1ccccc1CNCCc1c[nH]c2ccc(F)cc12 | 85 | 902 mV | – |
| Oc1ccccc1CNCCc1ccccc1 | 700 | 973 mV | – |
| Oc1ccccc1CNCCCc1ccccc1 | 1200 | 928 mV | – |
| Oc1ccccc1CCCNCc1cccc(F)c1 | 370 | 820 mV | – |
| Oc1ccccc1CCCNCc1ccc(F)cc1 | 490 | 869 mV | – |
| Oc1ccccc1CCCNCc1ccccc1 | 360 | 825 mV | – |
| Fc1ccc(CN2CCN(Cc3ccc(F)cc3)CC2)cc1 | > 10000 | 1020 mV | – |
| COc1ccccc1CCNCc1ccc(F)cc1 | – | > 1.2 V | – |
| COc1ccccc1CCCNCc1ccccc1 | – | > 1.2 V | – |
| Oc1ccccc1CCNCc1ccccc1 | 2700 | 897 mV | – |

| Compound | IC50 (Myeloperoxidase) [nM] | Activity [1] | also measured |
| --- | --- | --- | --- |
| COc1ccccc1CCCNCc1cccc(F)c1 | – | > 1.2 V | – |
| COc1ccccc1CCNCc1ccccc1 | – | > 1.2 V | – |
| Oc1ccccc1CNCCCc1ccccc1F | 370 | 902 mV | – |
| Oc1ccccc1CCCNCc1ccccc1O | 350 | 844 mV | Ratio [3]: 313; Kapp [4]: 4.8 ×10³ /M/s; Kapp [5]: 1.5 ×10⁶ /M/s; Ki [2]: 11 µM; Ratio (HEK293): 31.4 |
| Oc1ccccc1CCCNCc1ccccc1F | 270 | 833 mV | Ratio [3]: 4070; Kapp [4]: 1.4 ×10³ /M/s; Kapp [5]: 5.7 ×10⁶ /M/s; Ki [2]: 14 µM; Ratio (HEK293): 51.8 |
| Oc1ccccc1CCNCc1cccc(F)c1 | 660 | 807 mV | – |
| COc1ccccc1CCCNCc1ccc(F)cc1 | – | > 1.2 V | – |
| c1ccc(CCCNCc2ccccc2)cc1 | – | > 1.2 V | – |
| COc1ccccc1CCNCc1cccc(F)c1 | – | > 1.2 V | – |
| COc1ccccc1CCCNCc1ccccc1F | – | > 1.2 V | – |
| Oc1ccccc1CNCCCc1c[nH]c2ccc(F)cc12 | 54 | 872 mV | Ratio [3]: 4000; Kapp [4]: 3.5 ×10³ /M/s; Kapp [5]: 1.4 ×10⁷ /M/s; Ki [2]: 0.8 µM; Ratio (HEK293): 14.8 |
| Fc1ccccc1CN1CCN(Cc2ccccc2F)CC1 | > 10000 | 1100 mV | – |
| Oc1ccccc1CCNCc1ccccc1F | 700 | 856 mV | – |
| Oc1ccccc1CCNCc1ccccc1O | 650 | 870 mV | – |
| COc1ccccc1CCNCc1ccccc1F | – | > 1.2 V | – |
| Fc1cccc(CN2CCN(Cc3cccc(F)c3)CC2)c1 | > 10000 | 1060 mV | – |
| Oc1ccccc1CC1CCCNC1 (centres undefined) | > 10000 | 960 mV | – |
| Oc1ccccc1CNCCc1ccccc1F | 670 | 948 mV | – |
| Oc1ccccc1CN1CCCCC1 | > 10000 | 953 mV | – |
